Measurements gathered from unrelated publications.
Protocols differ between the studies behind these lines.
MET M1250T: Hepatocyte growth factor receptor (MET, Homo sapiens, UniProt P08581, M1250T)
MET: Hepatocyte growth factor receptor (MET, Homo sapiens, UniProt P08581)
MET Y1235D: Hepatocyte growth factor receptor (MET, Homo sapiens, UniProt P08581, Y1235D)

CN(c1nccc(-c2cnn3ncccc23)n1)C1CC1
remaining binding (MET M1250T; binding; 1 µM): 100%

O=C(Nc1c[nH]nc1C(=O)NC1CCNCC1)c1cc(F)cc(F)c1
remaining binding (MET; binding; competition with immobilised ligand; 1 µM): 94%

CN(C)C(=O)Cn1cc(-c2nc([C@@](C)(c3ccc(-c4cnc(N)nc4)cc3)C3CC3)no2)cn1
remaining binding (MET Y1235D; cell-free assay; competition with immobilised ligand; 1 µM): 96%

O=C(c1ccc(Nc2nccc(-c3cc4ccccc4s3)n2)cc1)N1CCC(N2CCCC2)CC1
remaining binding (MET; binding; competition with immobilised ligand; 1 µM): 69%

Cc1cnn2ncc(-c3ccnc(N(C)C)n3)c2c1
remaining binding (MET; binding; 1 µM): 100%

FC(F)(F)c1ccc2c(c1)nc(-c1cccnc1)n2C1CC1
remaining binding (MET Y1235D; cell-free assay; competition with immobilised ligand; 1 µM): 100%

O=C(c1ccc(Nc2ncc(Cl)c(-c3cc4ccccc4s3)n2)cc1)N1CCC(N2CCCC2)CC1
remaining binding (MET M1250T; binding; competition with immobilised ligand; 1 µM): 31%

C[C@@H]1CCN(c2nccc(-c3cnn4ncccc34)n2)C1
remaining binding (MET Y1235D; binding; 1 µM): 79%

O=C(NCCCN1CCOCC1)c1ccc(Nc2nccc(-c3cc4ccccc4s3)n2)cc1
remaining binding (MET Y1235D; binding; competition with immobilised ligand; 1 µM): 100%

c1cncc(-c2cccc(Nc3nccc(NC4CCCCC4)n3)c2)c1
remaining binding (MET M1250T; binding; competition with immobilised ligand; 10 µM): 29%

COc1ncc2cc3ccccc3nc2c1C#N
remaining binding (MET; cell-free assay; competition with immobilised ligand; 5 µM): 91%

CN(C)c1nccc(-c2cnn3ncccc23)n1
remaining binding (MET; binding; 1 µM): 89%

O=C(c1ccc(Nc2ncc(Cl)c(-c3ccc(Cl)s3)n2)cc1)N1CCC(N2CCCC2)CC1
remaining binding (MET Y1235D; binding; competition with immobilised ligand; 1 µM): 51%

CN(C)c1nccc(-c2cnc3ncccn23)n1
remaining binding (MET M1250T; binding; 1 µM): 91%

CC1=C(C#N)C(c2ccc3c(c2)c(NC(=O)c2ccccc2C)nn3C)C(C#N)=C(C)N1
remaining binding (MET; cell-free assay; competition with immobilised ligand; 1 µM): 24%

CN1CCN(c2ccc(Nc3nccc(-c4ccccc4)n3)cc2C(F)(F)F)CC1
remaining binding (MET M1250T; binding; 10 µM): 24%

Cc1cnc(Nc2ccc(C(=O)N3CCC(N4CCCC4)CC3)cc2)nc1-c1cc2ccccc2s1
remaining binding (MET M1250T; binding; competition with immobilised ligand; 1 µM): 31%

C[C@@H]1CN(c2ccc3ncc(-c4ccc5[nH]nc(C6CC6)c5c4)n3n2)C[C@H](C)O1
remaining binding (MET; binding; competition with immobilised ligand; 0.5 µM): 80%

N[C@H]1CCN(c2nccc(-c3cnn4ncccc34)n2)C1
remaining binding (MET; binding; 1 µM): 90%

COc1cnc(Nc2cccc(S(N)(=O)=O)c2)nc1N1CCN(c2ccccc2)C(=O)C1
remaining binding (MET M1250T; binding; competition with immobilised ligand; 1 µM): 98%

CCC(=N\O)/C(C)=C/c1ccc(F)cc1
remaining binding (MET; cell-free assay; competition with immobilised ligand; 1 µM): 88%

CNC(=O)[C@@H]1CC[C@@H](n2c(-c3ccc4cnccc4c3)nc3ccc(C(=O)NCc4cccc(C(N)=O)c4)cc32)C1
remaining binding (MET; binding; competition with immobilised ligand; 1 µM): 98%

CC1CCCN1c1nccc(-c2cnn3ncccc23)n1 (stereo not shown)
remaining binding (MET Y1235D; binding; 1 µM): 100%

Cc1c(C(=O)O)cc(-c2ccc(C3CCNCC3)cc2)c2ccc(-c3ccc(C(F)(F)F)cc3)cc12
remaining binding (MET; cell-free assay; competition with immobilised ligand; 1 µM): 100%

Nc1ncc2c(n1)-c1c([nH]c3ccc(C#CC4CC4)cc13)CCCC2
remaining binding (MET Y1235D; binding; competition with immobilised ligand; 1 µM): 92%

O=C1CCc2cc(Nc3cc(OC4CCOCC4)c([N+](=O)[O-])cc3Cl)ccc2N1
remaining binding (MET Y1235D; cell-free assay; competition with immobilised ligand; 1 µM): 100%

CCN1CCN(Cc2ccc(C(=O)Nc3ccc(C)c(Oc4ccc5c(c4)CC(=O)N5)c3)cc2C(F)(F)F)CC1
remaining binding (MET; binding; competition with immobilised ligand; 1 µM): 100%

c1cnn2ncc(-c3ccnc(N4CCC45COC5)n3)c2c1
remaining binding (MET M1250T; binding; 1 µM): 41%

CC(C)(C)c1ccc(-c2nc(CBr)nn2-c2cccc(O)c2)cc1
remaining binding (MET; cell-free assay; competition with immobilised ligand; 10 µM): 83%

CN(C(=O)c1ccccc1)c1cc(N(C)c2ccc3c(c2)CCc2ccc(C(=O)NCCN4CCOCC4)cc2C3=O)ccc1F
remaining binding (MET Y1235D; cell-free assay; competition with immobilised ligand; 1 µM): 85%

O=C(NCC1CCOCC1)c1n[nH]cc1NC(=O)c1c(F)cccc1F
remaining binding (MET; binding; competition with immobilised ligand; 1 µM): 100%

COc1cnc(Nc2cccc(S(N)(=O)=O)c2)nc1N1CCN(c2ccccc2)CC1
remaining binding (MET M1250T; binding; competition with immobilised ligand; 1 µM): 74%

O=C(NCCCN1CCOCC1)c1ccc(Nc2ncc(Cl)c(-c3ccc(Cl)s3)n2)cc1
remaining binding (MET Y1235D; binding; competition with immobilised ligand; 1 µM): 99%

CN(C)C(=O)Cn1cc(-c2nc(C3(c4ccc(-c5cnc(N)nc5)cc4)CC3)no2)cn1
remaining binding (MET Y1235D; cell-free assay; competition with immobilised ligand; 1 µM): 98%
